This is an account of results in ChEMBL document CHEMBL1151953, “Biomimetic transformation and biological activities of Globiferin, a terpenoid benzoquinone from Cordia globifera” (J Nat Prod, 2009).

Assay [1] deals with Vero. Briefly: Cytotoxicity against african green monkey Vero cells by sulforhodamine B assay. It counts as cell-based. Particulars: Chlorocebus sabaeus. Put shortly: (§1)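 Cell lines used were KB (human oral epidermoid carcinoma), BC (human breast cancer), NCI-H187 (human small cell lung cancer) and Vero (African green monkey kidney fibroblasts). Cytotoxicity was read colorimetrically by the Skehan method, with ellipticine as the reference substance.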

Assay [2] relates to Candida albicans. The assay can be described thus: Antifungal activity against Candida albicans by XTT assay. It counts as functional, organism-based. (In general: Tetrazolium dyes change colour on reduction, which living cells bring about.)
The test system of assay [3] is Mycobacterium tuberculosis. The assay can be described thus: Antimicrobial activity against Mycobacterium tuberculosis H37Ra by microplate alamar blue assay. It counts as functional, organism-based. A general note: The colour change of resazurin is a common sign of viable cells or microbes.
Assay [4] has as its system KB. Briefly: Cytotoxicity against human KB cells by sulforhodamine B assay. It counts as functional, cell-based. Put shortly:
as §1
(In general: Sulforhodamine B stains cellular protein and so reports cell mass.)

A short description of assay [5]: Cytotoxicity against human BC1 cells by sulforhodamine B assay. Format: functional, cell-based. Put shortly:
as §1

Assay [6] concerns Plasmodium falciparum. Briefly: Antiplasmodial activity against multidrug-resistant Plasmodium falciparum K1. Format: functional, organism-based. Put shortly:
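Parasites kept in continuous in vitro culture (Trager–Jensen method); activity assessed by a microculture radioisotope technique.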

The subject of assay [7] is NCI-H187. Briefly: Cytotoxicity against human NCI-H187 cells by sulforhodamine B assay. It counts as functional, cell-based. Put shortly:
as §1

Structures are written as SMILES. In brackets after ≈: the same amount, converted by molar mass.

The IC50 is the concentration that inhibits the measured activity by half. One may read the MIC as the smallest concentration in the dilution series that meets the test's criterion for growth inhibition. For `C=C[C@]1(C)Cc2c(OC(=O)c3ccccc3)ccc(OC(=O)c3ccccc3)c2C[C@@H]1C(=C)C`, the IC50 is greater than 50 µg/mL in assay [1]; greater than 20 µg/mL in assay [2]; greater than 20 µg/mL in assay [4]; greater than 20 µg/mL in assay [5]; greater than 20 µg/mL in assay [6]; greater than 20 µg/mL in assay [7]. 200 µg/mL (≈ 442 µM) was the least that counted as inhibitory in assay [3] (MIC).
`C=C[C@]1(C)Cc2c(OC(C)=O)ccc(OC(C)=O)c2C[C@@H]1C(=C)C`: the IC50 in assay [1] is 7.3 µg/mL (≈ 22.2 µM); in assay [2], greater than 20 µg/mL; in assay [4], 8.5 µg/mL (≈ 25.9 µM); in assay [5] it was 9.2 µg/mL (≈ 28 µM); in assay [6] it was 0.4 µg/mL (≈ 1.22 µM); in assay [7], 5.1 µg/mL (≈ 15.5 µM). This compound gave an MIC in assay [3] of 25 µg/mL (≈ 76.1 µM).
Regarding `C/C(C=O)=C\CC/C(C)=C/Cc1cc(O)ccc1O` [ALLIODORIN], the IC50 in assay [1] was 14.1 µg/mL (≈ 54.2 µM); in assay [2], greater than 20 µg/mL; in assay [4] it was 12 µg/mL (≈ 46.1 µM); in assay [5], 10.3 µg/mL (≈ 39.6 µM); in assay [6] it was 3.1 µg/mL (≈ 11.9 µM); in assay [7], 2.2 µg/mL (≈ 8.45 µM). This compound also gave an MIC in assay [3] of 12.5 µg/mL (≈ 48 µM).
Compound `C[C@@H]1[C@H](O)[C@@H](C)/C=C/C=C/C=C/C=C/C=C/C=C/C=C/[C@H](O[C@@H]2O[C@H](C)[C@@H](O)[C@H](N)[C@@H]2O)C[C@@H]2O[C@](O)(C[C@@H](O)C[C@@H](O)[C@H](O)CC[C@@H](O)C[C@@H](O)CC(=O)O[C@H]1C)C[C@H](O)[C@H]2C(=O)O` [AMPHOTERICIN B] had an IC50 in assay [2] of 0.08 µg/mL (≈ 0.0866 µM).
Take `C[C@H]1[C@@H](O)O[C@@H]2O[C@@]3(C)CC[C@H]4[C@H](C)CC[C@@H]1[C@@]24OO3` [ARTENIMOL]: in assay [6], the IC50 worked out at 0.0012 µg/mL (≈ 0.00422 µM).
Consider `C=C1CCC[C@@]2(C)CC3=C(C[C@@H]12)C(=O)C=CC3=O` [CORDIACHROME B], for which the IC50 is 1.7 µg/mL (≈ 7.02 µM) in assay [1]; 7.7 µg/mL (≈ 31.8 µM) in assay [2]; 6 µg/mL (≈ 24.8 µM) in assay [4]; 6.4 µg/mL (≈ 26.4 µM) in assay [5]; 1.5 µg/mL (≈ 6.19 µM) in assay [6]; 0.4 µg/mL (≈ 1.65 µM) in assay [7]. In assay [3], 12.5 µg/mL (≈ 51.6 µM) was the least that counted as inhibitory (MIC).
Turning to `CC(C)=CCCC1(C)C=Cc2cc(O)ccc2O1` (stereo not drawn) [CORDIACHROMENE A], the IC50 is greater than 50 µg/mL in assay [1]; 11.2 µg/mL (≈ 45.8 µM) in assay [2]; greater than 20 µg/mL in assay [4]; greater than 20 µg/mL in assay [5]; greater than 20 µg/mL in assay [6]; greater than 20 µg/mL in assay [7]. For the same compound, the MIC in assay [3] came to 12.5 µg/mL (≈ 51.2 µM).
`C=C[C@@]1(C)CC2=C(C[C@H]1C(=C)C)C(=O)C=CC2=O` [Cordiachrome C]: the IC50 in assay [1] was found to be 1.4 µg/mL (≈ 5.78 µM); in assay [2], 4.6 µg/mL (≈ 19 µM); in assay [4], 1.5 µg/mL (≈ 6.19 µM); in assay [5], 1.8 µg/mL (≈ 7.43 µM); in assay [6], 0.2 µg/mL (≈ 0.825 µM); in assay [7], 0.2 µg/mL (≈ 0.825 µM). Also, in assay [3], the MIC was 1.5 µg/mL (≈ 6.19 µM).
For `C/C(C=O)=C\CCC1(C)C=Cc2cc(O)ccc2O1` (stereo not drawn) [ELAEAGIN], the IC50 is 20 µg/mL (≈ 77.4 µM) in assay [1]; greater than 20 µg/mL in assay [2]; greater than 20 µg/mL in assay [4]; greater than 20 µg/mL in assay [5]; 3.6 µg/mL (≈ 13.9 µM) in assay [6]; 6.1 µg/mL (≈ 23.6 µM) in assay [7]. In assay [3], the MIC was 12.5 µg/mL (≈ 48.4 µM).
Take `Cc1c2ccncc2c(C)c2c1[nH]c1ccccc12` [ELLIPTECINE]: the IC50 in assay [5] was found to be 0.2 µg/mL (≈ 0.812 µM); in assay [7] it was 0.3 µg/mL (≈ 1.22 µM).
As to `C/C1=C/CC/C(C)=C/CC2=C(C1)C(=O)C=CC2=O` [GLOBIFERIN], the IC50 in assay [1] was greater than 50 µg/mL; in assay [2] it was greater than 20 µg/mL; in assay [4] it was greater than 20 µg/mL; in assay [5], greater than 20 µg/mL; in assay [6] it was 2.1 µg/mL (≈ 8.67 µM); in assay [7], 0.5 µg/mL (≈ 2.06 µM). In assay [3], this compound had an MIC of 6.2 µg/mL (≈ 25.6 µM).
In assay [3], `NNC(=O)c1ccncc1` [ISONIAZID] gave an IC50 of 0.05 µg/mL (≈ 0.365 µM).
In assay [3], `NC[C@H]1O[C@H](O[C@H]2[C@H](O)[C@@H](O[C@H]3O[C@H](CO)[C@@H](O)[C@H](N)[C@H]3O)[C@H](N)C[C@@H]2N)[C@H](O)[C@@H](O)[C@@H]1O` [KANAMYCIN] displayed an IC50 of 2.5 µg/mL (≈ 5.16 µM).
As to `CO[C@H]1/C=C/O[C@@]2(C)Oc3c(C)c(O)c4c(O)c(c(/C=N/N5CCN(C)CC5)c(O)c4c3C2=O)NC(=O)/C(C)=C\C=C\[C@H](C)[C@H](O)[C@@H](C)[C@@H](O)[C@@H](C)[C@H](OC(C)=O)[C@@H]1C` [RIFAMPIN], half-maximal inhibition in assay [3] (IC50) required 0.0047 µg/mL (≈ 0.00571 µM).
